Activity calls are given as the source filed them. The rule behind the calls is not given here.
Key:
[1] = target: Glutathione reductase (Plasmodium falciparum 3D7) (UniProt O15770); experiment: Catalysis constant against Plasmodium falciparum glutathione reductase
Outline: (§1)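 Recombinant human or P. falciparum GR run as a quinone reductase without GSSG. Mix: 100 mM phosphate pH 7.0, 200 mM KCl, 100 μM NADPH, 1% DMSO, enzyme, and naphthoquinone at 10 levels from 10 to 400 μM. NADPH oxidation read at 340 nm (ε 6.22 mM⁻¹ cm⁻¹). Steady-state rates fitted to Michaelis–Menten by nonlinear regression to give Km and Vmax; kcat and kcat/Km calculated.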

[2] = target: T1, Glutathione reductase, mitochondrial (Homo sapiens) (UniProt P00390); experiment: Catalysis constant against human glutathione reductase; outline: as §1
T1 sequence (whole entry): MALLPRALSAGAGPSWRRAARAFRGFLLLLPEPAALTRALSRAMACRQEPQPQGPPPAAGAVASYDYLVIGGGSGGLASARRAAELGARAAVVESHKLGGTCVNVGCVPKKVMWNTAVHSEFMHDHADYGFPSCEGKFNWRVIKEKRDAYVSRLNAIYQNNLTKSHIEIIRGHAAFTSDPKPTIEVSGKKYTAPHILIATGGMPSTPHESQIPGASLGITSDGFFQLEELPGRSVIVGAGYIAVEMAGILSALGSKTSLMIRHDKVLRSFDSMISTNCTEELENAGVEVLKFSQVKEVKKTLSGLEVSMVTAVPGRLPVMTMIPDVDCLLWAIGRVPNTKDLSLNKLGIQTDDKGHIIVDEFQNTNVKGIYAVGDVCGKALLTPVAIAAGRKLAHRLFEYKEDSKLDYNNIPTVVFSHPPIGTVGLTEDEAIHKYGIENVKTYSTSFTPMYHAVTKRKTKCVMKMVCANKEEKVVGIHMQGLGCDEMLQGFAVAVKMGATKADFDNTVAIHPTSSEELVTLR

[3] = target: T1, Glutathione reductase, mitochondrial (Homo sapiens); experiment: Ratio of Catalysis constant Michaelis-Menten constant of human glutathione reductase; outline: as §1
[4] = target: Glutathione reductase (Plasmodium falciparum 3D7) (UniProt O15770); experiment: Ratio of Catalysis constant Michaelis-Menten constant of Plasmodium falciparum glutathione reductase; outline: as §1
MRC5 = experiment: Cytotoxicity against human diploid embryonic lung cell line hMRC-5 was observed at conc. upto 32 uM; (No cytotoxicity); assay type: functional, cell-based

Sequence of Glutathione reductase (Plasmodium falciparum 3D7) (O15770 whole entry): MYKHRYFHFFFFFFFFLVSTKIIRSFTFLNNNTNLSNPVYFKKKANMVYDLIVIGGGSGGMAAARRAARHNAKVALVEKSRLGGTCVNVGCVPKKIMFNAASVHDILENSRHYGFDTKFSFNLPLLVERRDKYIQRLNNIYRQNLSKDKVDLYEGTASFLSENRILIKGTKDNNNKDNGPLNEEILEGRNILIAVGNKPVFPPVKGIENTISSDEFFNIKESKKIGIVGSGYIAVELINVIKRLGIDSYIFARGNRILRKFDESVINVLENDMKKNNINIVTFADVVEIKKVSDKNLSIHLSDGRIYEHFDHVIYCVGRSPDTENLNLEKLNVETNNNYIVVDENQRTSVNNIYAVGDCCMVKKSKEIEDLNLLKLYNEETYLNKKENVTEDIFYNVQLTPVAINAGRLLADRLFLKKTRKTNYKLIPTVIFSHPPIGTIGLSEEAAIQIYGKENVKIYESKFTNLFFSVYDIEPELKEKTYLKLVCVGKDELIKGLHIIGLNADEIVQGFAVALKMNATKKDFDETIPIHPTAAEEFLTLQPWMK

CC1=CC(=O)c2ccccc2C1=O
K cat [1]: 0.16 s⁻¹ | K cat [2]: 0.16 s⁻¹ | K cat/Km [3]: 5330 M⁻¹ s⁻¹ | K cat/Km [4]: 1990 M⁻¹ s⁻¹

CC1=C(CCCC(=O)NCCC#N)C(=O)c2ccccc2C1=O
Cytotoxicity (MRC5): inactive

CC1=C(CCCCCC(=O)O)C(=O)c2ccccc2C1=O
Cytotoxicity (MRC5): inactive

CC1=C(CCCCC(=O)O)C(=O)c2ccccc2C1=O
Cytotoxicity (MRC5): inactive

CC1=C(CCCc2nnnn2CCC#N)C(=O)c2ccccc2C1=O
Cytotoxicity (MRC5): inactive

CC1=C(CCCCc2nnnn2CCC#N)C(=O)c2ccccc2C1=O
Cytotoxicity (MRC5): inactive

CC1=C(CCCCCC(=O)NCCC#N)C(=O)c2ccccc2C1=O
Cytotoxicity (MRC5): inactive

CC1=C(CCCCCc2nnnn2CCC#N)C(=O)c2ccccc2C1=O
Cytotoxicity (MRC5): inactive

CC1=C(CCCCCC(=O)OCCN(C)C)C(=O)c2ccccc2C1=O
Cytotoxicity (MRC5): inactive

CC1=C(CCCCC(=O)NCCC#N)C(=O)c2ccccc2C1=O
Cytotoxicity (MRC5): inactive

From ChEMBL document CHEMBL1138849, “5-substituted tetrazoles as bioisosteres of carboxylic acids. Bioisosterism and mechanistic studies on glutathione reductase inhibitors as antimalarials” (J Med Chem, 2004)
